Seven compounds from ChEMBL document CHEMBL1127736, “Isozyme-specific glutathione-S-transferase inhibitors: design and synthesis” (J Med Chem, 1994) can be followed below.

The target of assay [1] is T1, Glutathione S-transferase A1 (Homo sapiens, UniProt P08263).
T1 sequence (P08263 whole entry): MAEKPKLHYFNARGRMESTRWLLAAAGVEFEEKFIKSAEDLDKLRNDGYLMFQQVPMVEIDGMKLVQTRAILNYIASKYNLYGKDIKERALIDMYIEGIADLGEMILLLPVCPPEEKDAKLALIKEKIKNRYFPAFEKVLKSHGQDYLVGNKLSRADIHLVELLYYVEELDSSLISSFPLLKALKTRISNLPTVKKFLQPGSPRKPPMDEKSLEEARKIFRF
Kind of assay: Inhibitory activity was measured on recombinant human Glutathione-S-transferase A1 enzyme. Summed up: (§1)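 Enzyme inhibition was measured in the reaction of recombinant human GST isozymes (four isozymes tested) with glutathione and 1-chloro-2,4-dinitrobenzene (CDNB) as the electrophilic substrate. Ki values were determined by a previously published method. The error in each measurement is stated as ±30%.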

For assay [2], the target named is T2, Glutathione S-transferase Mu 2 (Homo sapiens, UniProt P28161).
T2 sequence (P28161 whole entry): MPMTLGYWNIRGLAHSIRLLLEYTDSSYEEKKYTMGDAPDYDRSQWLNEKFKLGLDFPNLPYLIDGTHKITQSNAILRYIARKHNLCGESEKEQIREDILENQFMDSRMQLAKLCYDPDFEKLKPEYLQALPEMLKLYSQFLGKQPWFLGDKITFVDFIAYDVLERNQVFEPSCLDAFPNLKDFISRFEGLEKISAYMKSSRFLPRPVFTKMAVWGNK
In words: Inhibitory activity was measured on recombinant human Glutathione S-transferase Mu 2. Summed up: as §1

For assay [3], the target named is Glutathione S-transferase P (Homo sapiens, UniProt P09211). Kind of assay: Inhibitory activity was measured on recombinant human Glutathione S-transferase P. Put shortly:
as §1

Assay [4] concerns the target T3, Glutathione S-transferase Mu 1 (Homo sapiens, UniProt P09488).
T3 sequence (P09488 whole entry): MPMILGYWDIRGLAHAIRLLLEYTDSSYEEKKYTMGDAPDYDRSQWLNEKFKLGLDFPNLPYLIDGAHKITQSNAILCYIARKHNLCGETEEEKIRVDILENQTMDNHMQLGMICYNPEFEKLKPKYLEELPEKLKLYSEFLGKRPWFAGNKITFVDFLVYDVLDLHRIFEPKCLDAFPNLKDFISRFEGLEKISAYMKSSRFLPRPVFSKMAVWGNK
Kind of assay: Inhibitory activity was measured on recombinant human Glutathione S-transferase Mu 1. Summed up: as §1

Assay [5] has as its target T3, Glutathione S-transferase Mu 1. Kind of assay: Inhibitory activity was measured on recombinant human Glutathione-S-transferase M1a enzyme. Put shortly: as §1

Structures are written as SMILES. Numbered stars: 1 amine (or outer) side, 2 acyl side, 3 side chain; on linkers, the order of the positions; unused ones are H or OH. Square brackets hold non-standard residues; d marks the D form. Peptide text beside a SMILES is read from it. * marks the point of attachment. γGlu = O=C(O)[CH](CCC(=O)[*:2])N[*:1]; Phg = N[CH](C(=O)O)c1ccccc1; Bn = c1ccc(C*)cc1

Glutathione S-transferase P, sequence (P09211 whole entry): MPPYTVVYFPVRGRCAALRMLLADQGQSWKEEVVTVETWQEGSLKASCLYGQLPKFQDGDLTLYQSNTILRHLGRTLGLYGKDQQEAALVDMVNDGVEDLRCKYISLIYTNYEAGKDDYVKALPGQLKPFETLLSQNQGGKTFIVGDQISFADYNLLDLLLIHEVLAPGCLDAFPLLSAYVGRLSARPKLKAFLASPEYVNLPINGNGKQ

One may read the Ki as the dissociation constant of the complex between target and ligand, obtained from inhibition or displacement. In the case of `NC(CCC(=O)NC(CSCc1ccccc1)C(=O)NCCC(=O)O)C(=O)O` (configuration not stated), the Ki amounted to 360 µM in assay [1], 26 µM in assay [2], 710 µM in assay [3] and 22 µM in assay [4].

As to `CCCCCCSCC(NC(=O)CCC(N)C(=O)O)C(=O)NCC(=O)O` (configuration not stated), the Ki is 0.84 µM in assay [1], 36 µM in assay [2] and 2 µM in assay [4].

With `NC(CCC(=O)NC(CSCc1ccccc1)C(=O)NC(C(=O)O)c1ccccc1)C(=O)O` (configuration not stated) (γGlu-Cys(Bn)-[Phg]-OH; configuration not given here), the Ki was 24.3 µM in assay [1], 184 µM in assay [2], 0.42 µM in assay [3] and 57.8 µM in assay [4].

For `CCCCCCSCC(NC(=O)CCC(N)C(=O)O)C(=O)NC(C(=O)O)c1ccccc1` (configuration not stated), the Ki in assay [1] stood at 5.8 µM; in assay [2], 97 µM; in assay [3] it was 0.85 µM; in assay [4] it was 41 µM.

On to `CCCCCCSCC(NC(=O)CCC(N)C(=O)O)C(=O)NCCC(=O)O` (configuration not stated), for which the Ki was found to be 43 µM in assay [1], 42 µM in assay [2], 550 µM in assay [3] and 11 µM in assay [4].

Take `Cc1ccc(CSCC(NC(=O)CCC(N)C(=O)O)C(=O)NCCC(=O)O)cc1` (configuration not stated): the Ki is 43 µM in assay [1], 20 µM in assay [2], 40 µM in assay [3] and 2.1 µM in assay [4].

`NC(CCC(=O)NC(CSCc1ccc(Cl)cc1)C(=O)NC(C(=O)O)c1ccccc1)C(=O)O` (configuration not stated): the Ki in assay [1] was 14.7 µM; in assay [2], 48.3 µM; in assay [5], 15.1 µM; in assay [3], 0.12 µM.
